These results are taken from article PMC6581564 (Biomacromolecules, 2019).

The test system of data set [1] is P. aeruginosa strain PAO1. The experiment in a line: Colistin MIC by modified broth microdilution assay. It counts as cell-based, Pseudomonas aeruginosa. The note with it: in MHB, 37 °C, 24 hours, visual inspection. In a few lines: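 PAO1 grown overnight in Mueller-Hinton II broth (MHB) at 37 °C, then diluted into fresh MHB to about 3×10⁴ CFU/mL. Test compound stock in water was serially diluted 2-fold in MHB and mixed 1:10 with the inoculum (final 1 mg/mL to 0.4 μg/mL). Plates incubated 24 h at 37 °C. MIC taken as the lowest concentration with no visible growth.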

For data set [2] the following is noted: cited from earlier work.
The target of a further data set is MUC5AC (Sus scrofa, UniProt A0A8W4FM62). The experiment in a line: Equilibrium dialysis. The class given is binding, pig. The note with it: mucin 0.5% w/v; for Mucin binding rank within the NIH Clinical Collection (NCC) set (ΔG): in PBS, 41 NCC molecules, 200 nM. A general note: Equilibrium dialysis compares concentrations on both sides of a semipermeable membrane.

Data set [3] has as its system P. aeruginosa strain PAO1. As to the kind of experiment: Colistin efficacy. The note with it: colistin 8 or 16 μg/mL, 24 h. It counts as cell-based, Pseudomonas aeruginosa.

Sequence of MUC5AC (A0A8W4FM62 1-4915): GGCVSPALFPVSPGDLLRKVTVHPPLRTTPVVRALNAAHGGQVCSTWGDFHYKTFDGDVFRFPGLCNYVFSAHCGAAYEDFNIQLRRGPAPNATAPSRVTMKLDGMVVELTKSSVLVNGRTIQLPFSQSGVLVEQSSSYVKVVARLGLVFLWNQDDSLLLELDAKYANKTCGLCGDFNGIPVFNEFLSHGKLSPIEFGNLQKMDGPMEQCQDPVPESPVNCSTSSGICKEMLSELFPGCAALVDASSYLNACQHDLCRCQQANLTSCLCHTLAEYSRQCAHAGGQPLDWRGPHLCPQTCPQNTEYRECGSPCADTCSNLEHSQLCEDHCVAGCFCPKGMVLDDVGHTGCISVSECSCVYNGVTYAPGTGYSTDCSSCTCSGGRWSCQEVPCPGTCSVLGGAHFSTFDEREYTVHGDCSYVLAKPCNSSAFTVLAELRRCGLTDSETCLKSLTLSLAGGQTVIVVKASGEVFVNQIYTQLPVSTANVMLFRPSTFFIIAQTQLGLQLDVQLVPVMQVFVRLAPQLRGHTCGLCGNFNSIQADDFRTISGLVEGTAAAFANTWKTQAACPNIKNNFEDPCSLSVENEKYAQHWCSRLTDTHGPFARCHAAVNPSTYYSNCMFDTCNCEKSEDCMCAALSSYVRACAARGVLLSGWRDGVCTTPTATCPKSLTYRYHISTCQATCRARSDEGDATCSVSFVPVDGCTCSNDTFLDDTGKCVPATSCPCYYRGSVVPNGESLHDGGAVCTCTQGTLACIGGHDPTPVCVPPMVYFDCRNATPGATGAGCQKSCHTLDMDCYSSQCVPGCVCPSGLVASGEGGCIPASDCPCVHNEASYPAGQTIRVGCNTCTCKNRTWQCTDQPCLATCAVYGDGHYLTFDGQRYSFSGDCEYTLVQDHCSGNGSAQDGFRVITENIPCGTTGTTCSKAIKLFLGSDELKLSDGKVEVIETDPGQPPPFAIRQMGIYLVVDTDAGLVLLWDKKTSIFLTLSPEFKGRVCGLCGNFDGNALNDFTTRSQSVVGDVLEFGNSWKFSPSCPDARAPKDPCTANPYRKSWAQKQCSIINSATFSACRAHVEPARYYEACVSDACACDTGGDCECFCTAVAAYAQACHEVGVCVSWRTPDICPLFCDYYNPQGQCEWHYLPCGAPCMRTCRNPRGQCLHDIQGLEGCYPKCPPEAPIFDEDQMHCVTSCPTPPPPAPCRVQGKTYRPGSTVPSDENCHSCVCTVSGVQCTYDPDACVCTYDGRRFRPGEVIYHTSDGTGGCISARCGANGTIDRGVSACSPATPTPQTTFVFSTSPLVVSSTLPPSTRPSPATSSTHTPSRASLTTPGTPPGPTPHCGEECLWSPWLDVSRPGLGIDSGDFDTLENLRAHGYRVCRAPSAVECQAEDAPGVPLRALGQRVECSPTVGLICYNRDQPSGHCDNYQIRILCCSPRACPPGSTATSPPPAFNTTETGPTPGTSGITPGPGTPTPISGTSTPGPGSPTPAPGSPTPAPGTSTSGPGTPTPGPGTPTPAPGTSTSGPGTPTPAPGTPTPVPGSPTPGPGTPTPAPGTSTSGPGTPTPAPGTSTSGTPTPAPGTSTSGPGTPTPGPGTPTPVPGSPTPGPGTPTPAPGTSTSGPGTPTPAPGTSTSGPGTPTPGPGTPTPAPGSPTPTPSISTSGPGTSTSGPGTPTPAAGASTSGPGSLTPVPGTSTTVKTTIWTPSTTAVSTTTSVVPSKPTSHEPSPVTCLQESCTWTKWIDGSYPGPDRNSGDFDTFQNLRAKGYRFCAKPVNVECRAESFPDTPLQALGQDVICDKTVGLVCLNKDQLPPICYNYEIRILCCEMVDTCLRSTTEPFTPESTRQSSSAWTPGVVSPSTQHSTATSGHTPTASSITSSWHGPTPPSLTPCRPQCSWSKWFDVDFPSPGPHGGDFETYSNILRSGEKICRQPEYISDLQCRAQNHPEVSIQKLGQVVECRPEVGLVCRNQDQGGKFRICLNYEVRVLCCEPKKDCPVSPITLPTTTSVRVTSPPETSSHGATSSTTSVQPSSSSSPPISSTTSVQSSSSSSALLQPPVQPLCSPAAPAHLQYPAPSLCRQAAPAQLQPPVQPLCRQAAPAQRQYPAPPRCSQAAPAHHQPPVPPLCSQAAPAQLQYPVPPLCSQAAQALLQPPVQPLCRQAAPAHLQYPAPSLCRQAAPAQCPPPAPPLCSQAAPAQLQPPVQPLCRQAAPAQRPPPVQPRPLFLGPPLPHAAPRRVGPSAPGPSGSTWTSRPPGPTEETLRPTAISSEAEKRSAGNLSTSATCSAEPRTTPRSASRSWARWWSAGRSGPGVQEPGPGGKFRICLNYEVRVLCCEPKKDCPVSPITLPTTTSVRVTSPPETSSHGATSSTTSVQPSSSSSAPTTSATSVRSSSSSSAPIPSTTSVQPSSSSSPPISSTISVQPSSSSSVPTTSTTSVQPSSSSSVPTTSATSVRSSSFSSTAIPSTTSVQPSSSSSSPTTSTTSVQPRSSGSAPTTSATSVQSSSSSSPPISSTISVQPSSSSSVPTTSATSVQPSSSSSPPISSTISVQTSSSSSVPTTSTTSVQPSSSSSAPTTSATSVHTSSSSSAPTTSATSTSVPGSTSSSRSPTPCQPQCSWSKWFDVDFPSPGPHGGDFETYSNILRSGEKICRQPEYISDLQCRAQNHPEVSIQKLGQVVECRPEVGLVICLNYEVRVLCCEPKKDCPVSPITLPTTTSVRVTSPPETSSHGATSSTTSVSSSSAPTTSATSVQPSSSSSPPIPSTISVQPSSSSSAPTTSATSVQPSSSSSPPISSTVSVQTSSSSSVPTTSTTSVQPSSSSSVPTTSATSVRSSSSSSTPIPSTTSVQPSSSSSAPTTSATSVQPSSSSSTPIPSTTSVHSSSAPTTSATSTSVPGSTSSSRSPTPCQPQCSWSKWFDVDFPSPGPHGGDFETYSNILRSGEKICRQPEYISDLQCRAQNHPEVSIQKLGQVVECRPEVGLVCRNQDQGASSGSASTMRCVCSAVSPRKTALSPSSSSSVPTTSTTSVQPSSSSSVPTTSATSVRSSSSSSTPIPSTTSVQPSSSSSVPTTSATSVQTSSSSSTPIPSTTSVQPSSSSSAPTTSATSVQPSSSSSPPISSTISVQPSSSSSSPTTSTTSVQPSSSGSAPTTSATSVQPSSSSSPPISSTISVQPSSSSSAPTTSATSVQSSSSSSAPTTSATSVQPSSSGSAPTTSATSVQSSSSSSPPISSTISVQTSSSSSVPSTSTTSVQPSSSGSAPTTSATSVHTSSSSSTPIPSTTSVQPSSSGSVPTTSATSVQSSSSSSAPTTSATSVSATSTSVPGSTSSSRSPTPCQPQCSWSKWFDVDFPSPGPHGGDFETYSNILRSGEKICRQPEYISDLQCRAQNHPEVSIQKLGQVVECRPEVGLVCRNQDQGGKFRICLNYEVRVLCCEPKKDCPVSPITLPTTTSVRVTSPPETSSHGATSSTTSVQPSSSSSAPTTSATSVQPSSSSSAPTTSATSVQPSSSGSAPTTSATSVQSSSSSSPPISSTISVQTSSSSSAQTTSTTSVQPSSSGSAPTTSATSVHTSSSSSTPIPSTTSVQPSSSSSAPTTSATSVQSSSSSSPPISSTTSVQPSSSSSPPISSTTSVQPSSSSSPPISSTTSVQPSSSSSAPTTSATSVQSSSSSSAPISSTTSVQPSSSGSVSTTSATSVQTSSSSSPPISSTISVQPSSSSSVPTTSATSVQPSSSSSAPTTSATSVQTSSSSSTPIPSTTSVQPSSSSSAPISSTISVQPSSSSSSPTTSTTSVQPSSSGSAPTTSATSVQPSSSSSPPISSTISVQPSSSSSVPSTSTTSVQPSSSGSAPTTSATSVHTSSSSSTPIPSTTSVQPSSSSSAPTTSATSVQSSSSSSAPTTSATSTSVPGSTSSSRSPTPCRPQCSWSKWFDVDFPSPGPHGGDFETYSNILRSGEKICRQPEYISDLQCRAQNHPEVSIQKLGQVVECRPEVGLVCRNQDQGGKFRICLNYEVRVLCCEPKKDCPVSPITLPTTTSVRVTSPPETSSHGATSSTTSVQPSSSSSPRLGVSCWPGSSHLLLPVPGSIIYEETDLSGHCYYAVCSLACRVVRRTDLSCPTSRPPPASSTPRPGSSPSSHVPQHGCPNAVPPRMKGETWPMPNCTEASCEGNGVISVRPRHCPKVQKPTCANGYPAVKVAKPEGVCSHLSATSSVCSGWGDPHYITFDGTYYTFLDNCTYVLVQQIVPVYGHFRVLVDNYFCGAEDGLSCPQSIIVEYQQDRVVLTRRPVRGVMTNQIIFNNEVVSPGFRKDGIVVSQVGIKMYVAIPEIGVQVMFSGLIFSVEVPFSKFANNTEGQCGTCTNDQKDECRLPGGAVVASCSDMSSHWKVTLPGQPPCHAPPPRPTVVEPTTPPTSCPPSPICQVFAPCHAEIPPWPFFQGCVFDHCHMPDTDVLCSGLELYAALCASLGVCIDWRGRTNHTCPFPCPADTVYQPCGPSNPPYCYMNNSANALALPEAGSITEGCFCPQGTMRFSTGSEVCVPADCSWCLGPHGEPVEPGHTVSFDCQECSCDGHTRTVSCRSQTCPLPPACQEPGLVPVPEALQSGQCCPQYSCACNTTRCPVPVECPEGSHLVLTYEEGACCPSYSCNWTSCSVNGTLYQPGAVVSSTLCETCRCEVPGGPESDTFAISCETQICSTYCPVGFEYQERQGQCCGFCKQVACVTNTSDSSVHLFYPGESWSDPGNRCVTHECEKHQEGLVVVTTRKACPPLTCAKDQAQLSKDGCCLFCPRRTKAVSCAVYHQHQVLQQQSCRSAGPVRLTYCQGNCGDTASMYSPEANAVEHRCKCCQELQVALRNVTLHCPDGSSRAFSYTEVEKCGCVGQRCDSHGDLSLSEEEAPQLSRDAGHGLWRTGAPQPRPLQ

By MIC is commonly meant the lowest concentration found to suppress growth. Low values mean a more susceptible organism, high ones a less susceptible organism. colistin: the MIC in data set [1] worked out at 8 µg/mL. In addition, the Molecular charge result in data set [2] was “+5”. Besides, the “Binding to mucin (ΔG; negative ΔG implies binding)” value on MUC5AC (colistin 10 μM, 4 h, 37 °C) is “bound to mucin”. Also, the “Effect of methylcellulose on colistin activity (surviving PAO1 cells, CFU)” value in data set [3] (MC 0.5% w/v in MHB) is on record as “negligible effect”. Besides, the “Effect of mucin on colistin activity (surviving PAO1 cells, CFU)” value in data set [3] (mucin 0.5% w/v in MHB) is listed as “inhibited the effect of colistin to a substantial degree”.
On to `CNCCCC12CCC(c3ccccc31)c1ccccc12` [maprotiline], for which the “Mucin binding rank within the NIH Clinical Collection (NCC) set (ΔG)” value at MUC5AC is listed as “four strongest mucin binders”.
For `Nc1nc(Cl)nc2c1ncn2[C@H]1C[C@H](O)[C@@H](CO)O1` [cladribine], at MUC5AC, the “Mucin binding rank within the NIH Clinical Collection (NCC) set (ΔG)” value is on record as “four strongest mucin binders”.
For the compound `NC[C@H]1O[C@H](O[C@H]2[C@H](O)[C@@H](O[C@H]3O[C@H](CO)[C@@H](O)[C@H](N)[C@H]3O)[C@H](N)C[C@@H]2N)[C@H](N)C[C@@H]1O` [tobramycin], in data set [2], the Molecular charge entry is on record as “+5”.
`COc1cccc2c1C(=O)c1c(O)c3c(c(O)c1C2=O)C[C@@](O)(C(=O)CO)C[C@@H]3O[C@H]1C[C@H](N)[C@H](O)[C@H](C)O1` [doxorubicin]: the “Mucin binding rank within the NIH Clinical Collection (NCC) set (ΔG)” value at MUC5AC was “four strongest mucin binders”.
With `O=c1c(-c2ccccc2)c1-c1ccccc1` [diphencyprone], the “Mucin binding rank within the NIH Clinical Collection (NCC) set (ΔG)” value at MUC5AC is listed as “four strongest mucin binders”.
